Experimental data from ChEMBL document CHEMBL1799980, “Protuboxepins A and B and protubonines A and B from the marine-derived fungus Aspergillus sp. SF-5044” (J Nat Prod, 2011).
Active and inactive are the calls of the source. No cut-off for these calls is given here.

Columns and labels:
[1] = test system: K562; test: Growth inhibition of human K562 cells at 250 uM after 48 hrs by cell proliferation assay; format: functional, cell-based
Procedure, shortened: (§1)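 K562 leukemia cells seeded at 3 × 10^4 per well in 96-well plates and exposed for 48 h to compounds in DMSO, including 250 μM. Readout was EZ-CyTox cell viability reagent with absorbance at 450 nm.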

[2] = Growth inhibition of rat 3Y1 cells at 250 uM after 48 hrs by cell proliferation assay; format: cell-based; details: 3y1, 48 h
Procedure, shortened: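 Cells seeded in 96-well plates at 5 × 10^3 per well. Compounds dissolved in DMSO and applied for 48 h. Viability read with an EZ-CyTox cell viability kit by absorbance at 450 nm.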

[3] = test system: Hep 3B2; test: Growth inhibition of human Hep3B cells at 250 uM after 48 hrs by cell proliferation assay; format: functional, cell-based
Procedure, shortened: (§2)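 Hep3B hepatocellular carcinoma cells plated at 5 × 10^3 per well in 96-well format. Treatment with DMSO-dissolved compounds, including 250 μM, lasted 48 h. Proliferation was read with the EZ-CyTox kit by A450.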

[4] = test system: MDA-MB-231; test: Growth inhibition of human MDA-MB-231 cells at 250 uM after 48 hrs by cell proliferation assay; format: functional, cell-based
Procedure, shortened: (§3)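 MDA-MB-231 breast adenocarcinoma cells at 5 × 10^3 per well in a 96-well microplate. Compounds were dissolved in DMSO and applied for 48 h, including a 250 μM level. Viability was measured with the EZ-CyTox kit as A450.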

[5] = test system: HL-60; test: Growth inhibition of human HL60 cells at 250 uM after 48 hrs by cell proliferation assay; format: functional, cell-based
[6] = Growth inhibition of human Hep3B cells after 48 hrs by cell proliferation assay; format: functional, cell-based, Hep 3B2; procedure, shortened: as §2
[7] = Growth inhibition of rat 3Y1 cells after 48 hrs by cell proliferation assay; format: cell-based; details: 3Y1, 48 h
Procedure, shortened: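 Rat 3Y1 fibroblasts seeded at 5 × 10^3 per well in 96-well plates and exposed 48 h to DMSO-dissolved test compounds. Proliferation was quantified with the EZ-CyTox viability kit by absorbance at 450 nm.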

[8] = test system: K562; test: Growth inhibition of human K562 cells after 48 hrs by cell proliferation assay; format: functional, cell-based; details: K562, 48 h; procedure, shortened: as §1
[9] = test system: MDA-MB-231; test: Growth inhibition of human MDA-MB-231 cells after 48 hrs by cell proliferation assay; format: functional, cell-based; details: MDA-MB-231, 48 h; procedure, shortened: as §3
[10] = test system: HL-60; test: Growth inhibition of human HL60 cells after 48 hrs by cell proliferation assay; format: functional, cell-based; details: HL-60, 48 h

IC50 [8] [µM]	IC50 [9] [µM]	IC50 [10] [µM]	Compound	growth inhibition (GI) [1]	growth inhibition (GI) [2]	growth inhibition (GI) [3]	growth inhibition (GI) [4]	growth inhibition (GI) [5]	IC50 [6] [µM]	IC50 [7] [µM]
–	–	–	CC(=O)N1c2ccccc2[C@]2(O)C[C@@H]3C(=O)N[C@@H](CC(C)C)C(=O)N3[C@H]12 [PROTUBONINE A]	inactive	Not Active	inactive	inactive	inactive	–	–
–	–	–	CC(=O)O[C@@]12C[C@@H]3C(=O)N[C@@H](CC(C)C)C(=O)N3[C@@H]1N(C(C)=O)c1ccccc12 [PROTUBONINE B]	inactive	Not Active	inactive	inactive	inactive	–	–
250	130	75	CCC(C)[C@@H]1NC(=O)[C@@H](Cc2ccccc2)n2c1nc1c(c2=O)C=CC=CO1 (stereo not given in full) [PROTUBOXEPIN A]	–	–	–	–	–	150	180
